We go through 1 molecule from ChEMBL document CHEMBL3751704, “Diarylthiophenes as inhibitors of the pore-forming protein perforin” (Bioorg Med Chem Lett, 2016).

The assay has as its target T1, Perforin-1 (Homo sapiens) (UniProt P14222).
T1 sequence (whole entry): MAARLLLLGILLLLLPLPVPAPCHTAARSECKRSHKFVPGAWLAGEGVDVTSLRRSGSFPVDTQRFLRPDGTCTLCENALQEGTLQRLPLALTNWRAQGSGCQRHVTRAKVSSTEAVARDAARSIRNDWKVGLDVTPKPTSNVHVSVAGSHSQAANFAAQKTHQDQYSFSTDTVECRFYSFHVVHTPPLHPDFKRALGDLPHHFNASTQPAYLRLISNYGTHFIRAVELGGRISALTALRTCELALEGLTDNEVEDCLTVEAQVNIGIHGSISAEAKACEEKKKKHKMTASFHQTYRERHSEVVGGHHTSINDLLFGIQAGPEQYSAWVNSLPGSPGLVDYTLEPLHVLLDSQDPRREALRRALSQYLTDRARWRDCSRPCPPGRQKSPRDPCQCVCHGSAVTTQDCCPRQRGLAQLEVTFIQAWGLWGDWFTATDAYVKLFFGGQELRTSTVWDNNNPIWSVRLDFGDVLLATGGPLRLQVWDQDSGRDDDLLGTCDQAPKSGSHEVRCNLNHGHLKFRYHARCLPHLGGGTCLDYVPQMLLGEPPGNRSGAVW
The experiment in a line: Inhibition of perforin released from human KHYG-1 NK cells assessed as inhibition of perforin mediated lysis of human K562 cells at 20 uM by measuring 51Cr release incubated for 20 mins by gamma counting analysis relative to control. Type of assay: cell-based. The following applies: in the assay text read “incubated for 30 mins” for “incubated for 20 mins”. The method, boiled down: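 KHYG-1 human NK effector cells preincubated with inhibitor (20 μM) in medium for 30 min at room temperature. 51Cr-labelled K562 leukaemia target cells then added and incubated 4 h at 37 °C. Lysis read as 51Cr release. Percent inhibition calculated against untreated control.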

Active and inactive are the calls of the source. No cut-off for these calls is given here.

For the molecule `CS(=O)(=O)Nc1ccc(-c2ccc(-c3ccc4c(c3)COC4=O)s2)cc1`, the inhibition entry is “inactive”.
